Measured values as given in the EternaBench riboswitch data.

Tested on: MS2 coat protein
Test: apparent Kd, MS2 coat protein; higher = weaker binding; RNA-MaP array; FMN 200 µM where present
Summary of the method: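 Stalled E. coli RNA polymerase produced the designs on Illumina sequencing-chip clusters. SNAP-549-labelled MS2 coat protein was added from 0.7 or 1.5 nM, doubling to 3 µM, without and then with constant ligand, in 100 mM Tris-HCl pH 7.5, 80 mM KCl, 4 mM MgCl2, BSA, DTT, yeast tRNA and Tween-20. The apparent Kd is the median of filtered per-cluster fits of green signal normalised to red-channel RNA signal and control-cluster median Fmax.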

[1] = designed as: OFF switch for flavin mononucleotide, no ligand
[2] = ligand present: flavin mononucleotide, designed as: OFF switch for flavin mononucleotide
[3] = designed as: ON switch for flavin mononucleotide, no ligand
[4] = ligand present: flavin mononucleotide, designed as: ON switch for flavin mononucleotide

Row | Sequence | apparent Kd [1] [nM] | apparent Kd [2] [nM] | apparent Kd [3] [nM] | apparent Kd [4] [nM]
1 | GGGUGACAUGAGGAUCACCCAUGUCAGGAUAUGGGCCCGGGUUUGAAAGGGCCCGGGCCCAGAAGGGACUGCCC | 55.3 | 127 | – | –
2 | GGGUGGCGUAGAGGAUAUGUGGUACAUGAGGAUCACCCAUGUGCAUAUGAUGUUCAUGUUUAUGUAUAGAAGGCUACGUCGCUA | – | – | 26.1 | 36.4
3 | GGGUGGCGUAGAGGAUAUGUGUUACAUGAGGAUCACCCAUGUGCAUAUGAUGUUCGUGUGUAUGCAUAGAAGGCUACGUCGCUA | – | – | 222 | 125
4 | GGGUGGCGUAGAGGAUAUGUGUUACAUGAGGAUCACCCAUGUGCAUAUGAUGUUCGUGUGUGUGUAUAGAAGGCUACGUCGCUA | – | – | 14.4 | 17.7
5 | GGUAAGAAGUGCGUGAGCUACUUGAGAAGGCGACAUGAGGAUCACCCAUGUCUGUUCCUCAAGUUCGAGGAUAUCAGGUAGUUG | 7.42 | 9.06 | – | –
6 | GGUAAGAUGCAGAAGGUGUUAGCUAGAGCUACGACAUGAGGAUCACCCAUGUACUAGAAACAGUACAAGGAUAUGCAUCUUACU | – | – | 18.9 | 6.53
7 | GGUACCAACACAGGAUAUGCUUUCCUUUGGGAAGCAGAAGGGUGAAACAUGAGGAUCACCCAUGUGGUGCCAGGGCGUGAGCCC | – | – | 1360 | 79.5
8 | GGUACCAUCACAGGAUAUCGUAUCCUUUGGGUACGAGAAGGGUGAUAACAUGAGGAUCACCCAUGUGGUACCGGGCGUGAGCCC | – | – | 1340 | 323
9 | GGUACCAUGUAGAAGGCAGAUCUGAUUCAGAUCUGAGGAUAUACAUGAGGAUCACCCAUGUAAAGGCACCGCACGAGAGUGCAA | 32.4 | 108 | – | –
10 | GGUACCUUCACAGGAUAUGCUAUCCUUUGGGUAGCAGAAGGGUGAUAACAUGAGGAUCACCCAUGUGGUACCGGGCGUGAGCCC | – | – | 1180 | 109
11 | GGUACUCAAAGAGUACCAAUACGAACAUGAGGAUCACCCAUGUAGGAUAUGCUACUCAAAGAGUAGCAGAAGGACAUGUGCAUA | 22.1 | 135 | – | –
12 | GGUACUCAAAGAGUACCAAUACGAACAUGAGGAUCACCCAUGUAGGAUAUGCUACUCAAAGAGUAGCAGAAGGAUAUGUGCCUA | 14.7 | 15.3 | – | –
13 | GGUACUCAAAGAGUACCAAUACGAACAUGAGGAUCACCCAUGUAGGAUAUGCUACUCAAAGAGUAGCAGAAGGAUAUGUGUCUA | 16.5 | 17.5 | – | –
14 | GGUACUCAAAGAGUACCAAUACGAACAUGAGGAUCACCCAUGUAGGAUAUUCUACUCAAAGAGUAGCAGAAGGACAUGUGCCUA | 10.8 | 13.1 | – | –
15 | GGUCCACGAGGAUAUCGAUUUUAGUACAUGAGGAUCACCCAUGUUGUCCAGGUUUCGAUUCGAGAAGGCGUGGGCC | 22.2 | 24.6 | – | –
16 | GGUCGUCAAGUCAGGAUAUCGUAUAGUAGAUAUAACGAGAAGGGACAUGAGGAUCACCCAUGUCGUCUCAUCAG | 19 | 29 | – | –
17 | GGUCGUCUCAUUAACAUGAGGAUCACCCAUGUCAAAAGACAUGAGGAUAUGGAUCCUAAUUGGAUCCAGAAGGCAUGGACGACC | – | – | 1110 | 60.4
18 | GGUCUACAUGAGGAUCACCCAUGUCAGGAUAUCGUGUGUUUUUUUUCGGCCGCGCGUGCGAGAAGGGACGUCUU | 17.6 | 18.1 | – | –
19 | GGUCUUCAAGUCAGGAUAUCGUCUGGUCGGUCUGGCGAGAAGGGACAUGAGGAUCACCCAUGUCGUCUCAUCAG | 25.5 | 40.2 | – | –

Row | Sequence | apparent Kd [1] [nM] | apparent Kd [2] [nM] | apparent Kd [3] [nM] | apparent Kd [4] [nM]
20 | GGUGAAGCAGGAUAUGUGCCAAUAUACAUGAGGAUCACCCAUGUCAUGUAGGAACUGCGUAUAGAAGGGCUUCACC | 37.6 | 63.5 | – | –
21 | GGUGAGAGCAAGGAUAUGCAGAAGUGAGAAAGUGCAGAAGGUGCUACAUGAGGAUCACCCAUGUUGGAUGUGUU | 37.1 | 49.1 | – | –
22 | GGUGCAGUGUAGAAGGCAGAUCUGAUUCAGAUCUGAGGAUAUACAUGAGGAUCACCCAUGUUAUGCACCAGCACGAGAGUGCAA | 6.28 | 8.76 | – | –
23 | GGUGCAUAUGAGAAGGCGAUCAUGAAACAUGAUCGAGGAUAUCAUGUAAACAUGAGGAUCACCCAUGUAUGGGUAAAGUGCAUC | – | – | 444 | 27.1
24 | GGUGCCAUGUAGAAGGCAGAUCUGAUUCAGAUCUGAGGAUAUACAUGAGGAUCACCCAUGUAAAGGCACCGCCCGAGAGUGCAA | 7.46 | 17.6 | – | –
25 | GGUGCGUAUGUGAGGAUAUGCUGGUCCUUGGAUCGGCAGAAGGCACAUGAGGAUCACCCAUGUGGUGUCGUACU | 300 | 25.5 | – | –
26 | GGUGCGUAUGUGAGGAUAUGCUGGUCCUUGGAUCGGCAGAAGGUACAUGAGGAUCACCCAUGUGGUGUCGUUCC | 97.5 | 289 | – | –
27 | GGUGCGUAUGUGAGGAUAUGCUGGUCCUUGGAUCUGCAGAAGGCACAUGAGGAUCACCCAUGUGGUGUCGUACC | 356 | 28.5 | – | –
28 | GGUGCGUAUGUGAGGAUAUGCUGGUCCUUGGCUCAGCAGAAGGCACAUGAGGAUCACCCAUGUGGUGUCGUACC | 333 | 21.8 | – | –
29 | GGUGCGUAUGUGAGGAUAUGCUGGUCCUUGGCUCGGCAGAAGGCACAUGAGGAUCACCCAUGUGGUGUCGUACC | 278 | 50.9 | – | –
30 | GGUGCGUUUGUGAGGAUAUGCUGGUCCUUGGUUCUGCAGAAGGCACAUGAGGAUCACCCAUGUGGUGUCGUACC | 77 | 162 | – | –
31 | GGUGGACAUGAGGAUCACCCAUGUGAGGAUAUCGGCCGGCUAGUGGCGGCUGGCUUCUCGAGAAGGCGCAUAGU | 47.2 | 62.9 | – | –
32 | GGUGGACAUGAGGAUCACCCAUGUGAGGAUAUCGGCUAUCUUGUCGCUGUCGGUUGCUCGAGAAGGCACAUUGU | 78.8 | 128 | – | –
33 | GGUGGCGCCUAGAAGGCCGGCCAAGAAGGAGCCGGAGGAUAUAGGCCUACAUGAGGAUCACCCAUGUGGCUUAGUCAUAUGGUU | 22.4 | 120 | – | –
34 | GGUGGGAGGUAGACUGGACGGGCAACAUGAGGAUCACCCAUGUAGGAUAUCGUGUGUGUCAACGACGAGAAGGGCGUAGGCGGA | 20.3 | 17.1 | – | –
35 | GGUGGUUGAGGAUAUACGAACAUGUCGCCAGAUGUCAUGGUACAUGAGGAUCACCCAUGUAGAAGGUGGUUGUC | 357 | 576 | – | –
36 | GGUGUAUAUGAGAAGGCGAUCAUGAAACAUGAUCGAGGAUAUCAUGUAAACAUGAGGAUCACCCAUGUAUGGGAAUAUUGCACC | – | – | 133 | 15
37 | GGUGUGUCAGGAUAUCAACACACGGCAGCAGCGUUAUGCGUUGAGAAGGGACAUGAGGAUCACCCAUGUGACGG | 46 | 70.9 | – | –
38 | GGUUACAAGUAAGGAUAUGUAUAUGAAACAUAUACAGAAGGUACAUGAGGAUCACCCAUGUUCUUGCAAAGCGAAUAUGUAACC | 15.1 | 18.6 | – | –

Row | Sequence | apparent Kd [1] [nM] | apparent Kd [2] [nM] | apparent Kd [3] [nM] | apparent Kd [4] [nM]
39 | GGUUAUUGCAAGGAUAUGCUUUUUUGUGAAAUUGCAGAAGGUGCAACAUGAGGAUCACCCAUGUUGGAUGGGUU | 104 | 131 | – | –
40 | GGUUCGAAAGUGAGGAUAUGCUGGUCCUUGGAUCAGCAGAAGGCACAUGAGGAUCACCCAUGUCCAAGCGGACC | 59 | 398 | – | –
41 | GGUUGACAAAGUCAACCUAUUCGAACAUGAGGAUCACCCAUGUAGGAUAUGCUACUCAAAGAGUAGCAGAAGGACAUGUGCCUU | 32.7 | 172 | – | –
42 | GGUUGGCGAGGAUAUACAUGAGGAUCACCCAUGUGAGAGAUACUAGUGAGGUCGAUUGGUAGAAGGCGCUGACA | 108 | 58.6 | – | –
43 | GGUUGGCGAGGAUAUACAUGAGGAUCACCCAUGUGGUCCUGUGGCUGAUCUUGCCUAUGUAGAAGGCGCAAAUC | 35.7 | 280 | – | –
44 | GGUUUGCGGCAGGAUAUCCAUCCGCGGUGUGGUGGAGAAGGGCUGACAUGAGGAUCACCCAUGUGCGUCCUGGG | 33.8 | 71.7 | – | –
45 | GUAAACCUAGGAUAUACAUGAGGAUCACCCAUGUAUUGAUCGUGCGGCUGUUCCGGAGGUAGAAGGAGGAACCU | 20.7 | 34.2 | – | –
46 | GUAAAGUGAGGAUAUGGUAAAUUAAUUAUUAAUUAAUUAAUCCAGAAGGCACAUGAGGAUCACCCAUGUAAUUG | – | 39.1 | – | –
47 | GUAAAGUGAGGAUAUGGUAAUUUAAUUAUUAAUUAAUUAAUCCAGAAGGCACAUGAGGAUCACCCAUGUAAAGG | 39.6 | 74.6 | – | –
48 | GUAAAUCAUGUAGGAUAUGCAUGGCGAAGCUACGCAGAAGGACAUGAGGAUCACCCAUGUUAUAGCUACCCGUUACGGUGGCAA | 100 | 236 | – | –
49 | GUAACGCUUGACAUGAGGAUCACCCAUGUUAGAUUGUUAUGUCAGGAUAUAGUCUAGAAACUAGACUAGAAGGGAUAUGUUGCU | – | – | 59.3 | 29
50 | GUAAUUAAGAGAGGAUAUUGACAUGAGGAUCACCCAUGUAUUUGGGAGUGUUCACUGAAUUCUUACGAGAAGGCUUUUAAAUAC | 329 | 285 | – | –
51 | GUACAACAUGAGGAUCACCCAUGUAUAUAUAUACGAGGAUAUGCAUGUACGAAAGUAUAUGCAGAAGGCGUUGUAC | – | – | 127 | 30.2
52 | GUACAUGAGCAGAAGGGCAAUUAAUUAAAUUUUUAUGUUUAUCAGAUAUGCAGGAUAUGUUAAACAUGAGGAUCACCCAUGUAC | – | – | 129 | 65.8
53 | GUACCUUAUGAGAAGGCGAUCAUGAAACAUGAUCGAGGAUAUCAUGAAAACAUGAGGAUCACCCAUGUAUGGGUAUUAUGGUAC | – | – | 49.6 | 17.7
54 | GUAGAGUAAGGAUAUACAGAAUAGGAUAGAAUGGUUAGAAUGUAGAAGGUACAUGAGGAUCACCCAUGUAAUGU | 19.7 | 18.4 | – | –
55 | GUAGAGUAAGGAUAUCAAGAAUAGGAUAGAAUGGUUAGAAUUGAGAAGGUACAUGAGGAUCACCCAUGUAAUGU | 20.9 | 21 | – | –
56 | GUAGCAUACCAAGGAUAUUCAGGGCUUGGAUAGACAUGAGGAUCACCCAUGUGGCGAAAGUCUAGGGAGAAGGUGGUAUGCUAC | – | – | 16 | 13.8
